Results collected from several papers.
Compare with care: the assays were run in different laboratories.
Observed: cell growth or viability

| Structure (SMILES) | cell line | test | conditions | measurement | value |
| --- | --- | --- | --- | --- | --- |
| COc1ccc(-c2oc3ccc(O)c(CN4CCCCC4)c3c2C(=O)NCc2cn(Cc3ccccc3)nn2)cc1 | J774.A1 | resazurin | 18 h | IC50 | 8 µM |
| FC(F)(F)c1ccc(-c2cc(CNc3cccc4cccnc34)on2)cc1 | DND41 | MTS | 72 h | IC50 | 82.3 µM |
| C[C@H]1CNCCCN1c1nccc(-c2noc3c2CCC[C@@]32CCCc3sc(N)c(C#N)c32)n1 | NCI-H727 |  | 5 days | EC50 | 0.399 µM |
| COc1cccc2c1C(=O)c1c(O)c3c(c(O)c1C2=O)C[C@@](O)(C(=O)CO)C[C@@H]3O[C@H]1C[C@H](N)[C@H](O)[C@H](C)O1 | SU-DHL10 | ATP luminescence | 72 h | IC50 | 0.32 µM |
| CCOc1ccc(C(=O)CC(SCc2ccc(Cl)cc2)C(=O)OC)cc1 (centres unmarked) | WM 266-4 | MTT | 48 h | EC50 | 21 µM |
| Nc1cccc2c1C(=O)N(C1CCC(=O)NC1=O)C2=O (centres unmarked) | OCI-Ly10 | CCK-8 | 7 days | IC50 | 0.36 µM |
| C[C@H]1CN(C)CCN1c1nccc(-c2noc3c2CCC[C@@]32CCCc3sc(N)c(C#N)c32)n1 | NCI-H727 |  | 5 days | EC50 | 0.304 µM |
| c1ccc(-c2cc(CNc3cccc4cccnc34)on2)cc1 | DND41 | MTS | 72 h | IC50 | > 100 µM |
| C[C@H]1CNCCN1c1nccc(-c2noc([C@@]3(C)CCCc4sc(N)c(C#N)c43)n2)n1 | NCI-H727 |  | 5 days | EC50 | > 1 µM |
| Cc1nc(Nc2ncc(C(=O)Nc3c(C)cccc3Cl)s2)cc(N2CC[C@H](O)C2)n1 | JeKo-1 | ATP luminescence | 72 h | IC50 | > 10 µM |
| O=c1cc(OCc2cc(-c3ccccn3)no2)c2ccccc2o1 | DND41 | MTS | 72 h | IC50 | > 100 µM |
| C#CCNC(=O)c1c(-c2ccc(OC)cc2)oc2ccc(O)c(CN3CCCCC3)c12 | J774.A1 | resazurin | 18 h | IC50 | 27.8 µM |
| Clc1ccc(-c2cc(CNc3cccc4cccnc34)on2)c(Cl)c1 | DND41 | MTS | 72 h | IC50 | 53.9 µM |
| C[C@H]1CNCCCN1c1nccc(-c2noc([C@@]3(C)CCCc4sc(N)c(C#N)c43)n2)n1 | NCI-H727 |  | 5 days | EC50 | > 1 µM |
